# System: U2OS
# Assay: Multiplex assay against U2OS
# Type: toxicity, cell-based
# Conditions: human
# Outline: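 Live cells were stained at seeding with Hoechst33342, BioTracker Green Microtubule Cytoskeleton Dye, MitoTracker Red and Annexin V Alexa Fluor 680. Following compound addition, they were imaged on a CQ1 microscope at 37°C and 5% CO2 and gated by CellPathfinder machine learning into Hoechst high-intensity objects or normal cells, with normal cells split into healthy, pyknosed or fragmented nuclei and pyknosed cells into mitotic or apoptotic. Tubulin, mitochondrial-mass and membrane-permeability phenotypes are per cents of healthy-nucleus cells.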
# [1] = 12 h, 1 µM, compound concentration 1 uM, replicate 1
# [2] = 12 h, 1 µM, compound concentration 1 uM, replicate 2
# [3] = 12 h, 10 µM, compound concentration 10 uM, replicate 1
# [4] = 12 h, 10 µM, compound concentration 10 uM, replicate 2
# [5] = 24 h, 1 µM, compound concentration 1 uM, replicate 1
# [6] = 24 h, 1 µM, compound concentration 1 uM, replicate 2
# [7] = 24 h, 10 µM, compound concentration 10 uM, replicate 1
# [8] = 24 h, 10 µM, compound concentration 10 uM, replicate 2
# [9] = 48 h, 1 µM, compound concentration 1 uM, replicate 1
# [10] = 48 h, 1 µM, compound concentration 1 uM, replicate 2
# [11] = 48 h, 10 µM, compound concentration 10 uM, replicate 1
# [12] = 48 h, 10 µM, compound concentration 10 uM, replicate 2
smiles,measurement,setting,value
CN1C2CCC1CC(OC(c1ccc(F)cc1)c1ccc(F)cc1)C2.Cl (stereo not drawn),Population Apoptotic (%),[1],45%
same,Population Fragmented Nuclei (%),[1],8%
same,Population Healthy Nuclei (%),[1],80%
same,Population Hoechst High Intensity Objects (%),[1],4%
same,Population Membrane Permeable-Phenotype (%),[1],2%
same,Population Mitochondria Different-Phenotype (%),[1],11%
same,Population Mitotic Cells (%),[1],54%
same,Population Normal (%),[1],95%
same,Population Pyknosed Nuclei (%),[1],10%
same,Total Cell Count,[1],223
same,Population Apoptotic (%),[2],100%
same,Population Fragmented Nuclei (%),[2],5%
same,Population Healthy Nuclei (%),[2],92%
same,Population Hoechst High Intensity Objects (%),[2],2%
same,Population Membrane Permeable-Phenotype (%),[2],3%
same,Population Mitochondria Different-Phenotype (%),[2],4%
same,Population Mitotic Cells (%),[2],0%
same,Population Normal (%),[2],97%
same,Population Pyknosed Nuclei (%),[2],1%
same,Population Tubulin-Different-Phenotype (%),[2],8%
same,Total Cell Count,[2],69
same,Population Apoptotic (%),[3],56%
same,Population Fragmented Nuclei (%),[3],15%
same,Population Healthy Nuclei (%),[3],68%
same,Population Hoechst High Intensity Objects (%),[3],4%
same,Population Membrane Permeable-Phenotype (%),[3],4%
same,Population Mitochondria Different-Phenotype (%),[3],81%
same,Population Mitotic Cells (%),[3],43%
same,Population Normal (%),[3],95%
same,Population Pyknosed Nuclei (%),[3],15%
same,Population Tubulin-Different-Phenotype (%),[3],54%
same,Total Cell Count,[3],151
same,Population Apoptotic (%),[4],80%
same,Population Fragmented Nuclei (%),[4],8%
same,Population Healthy Nuclei (%),[4],78%
same,Population Hoechst High Intensity Objects (%),[4],6%
same,Population Membrane Permeable-Phenotype (%),[4],10%
same,Population Mitochondria Different-Phenotype (%),[4],89%
same,Population Mitotic Cells (%),[4],20%
same,Population Normal (%),[4],93%
same,Population Pyknosed Nuclei (%),[4],13%
same,Population Tubulin-Different-Phenotype (%),[4],49%
same,Total Cell Count,[4],78
same,Population Apoptotic (%),[5],50%
same,Population Fragmented Nuclei (%),[5],7%
same,Population Healthy Nuclei (%),[5],84%
same,Population Hoechst High Intensity Objects (%),[5],3%
same,Population Membrane Permeable-Phenotype (%),[5],1%
same,Population Mitochondria Different-Phenotype (%),[5],6%
same,Population Mitotic Cells (%),[5],50%
same,Population Normal (%),[5],96%
same,Population Pyknosed Nuclei (%),[5],7%
same,Population Tubulin-Different-Phenotype (%),[5],3%
same,Total Cell Count,[5],305
same,Population Apoptotic (%),[6],20%
same,Population Fragmented Nuclei (%),[6],3%
same,Population Healthy Nuclei (%),[6],90%
same,Population Hoechst High Intensity Objects (%),[6],2%
same,Population Membrane Permeable-Phenotype (%),[6],4%
same,Population Mitochondria Different-Phenotype (%),[6],4%
same,Population Mitotic Cells (%),[6],80%
same,Population Normal (%),[6],97%
same,Population Pyknosed Nuclei (%),[6],6%
same,Population Tubulin-Different-Phenotype (%),[6],8%
same,Total Cell Count,[6],82
same,Population Apoptotic (%),[7],62%
same,Population Fragmented Nuclei (%),[7],15%
same,Population Healthy Nuclei (%),[7],65%
same,Population Hoechst High Intensity Objects (%),[7],7%
same,Population Membrane Permeable-Phenotype (%),[7],0%
same,Population Mitochondria Different-Phenotype (%),[7],71%
same,Population Mitotic Cells (%),[7],37%
same,Population Normal (%),[7],92%
same,Population Tubulin-Different-Phenotype (%),[7],30%
same,Total Cell Count,[7],196
same,Population Apoptotic (%),[8],80%
same,Population Fragmented Nuclei (%),[8],16%
same,Population Healthy Nuclei (%),[8],64%
same,Population Hoechst High Intensity Objects (%),[8],3%
same,Population Membrane Permeable-Phenotype (%),[8],6%
same,Population Mitochondria Different-Phenotype (%),[8],78%
same,Population Mitotic Cells (%),[8],20%
same,Population Normal (%),[8],96%
same,Population Pyknosed Nuclei (%),[8],19%
same,Population Tubulin-Different-Phenotype (%),[8],25%
same,Total Cell Count,[8],107
same,Population Apoptotic (%),[9],33%
same,Population Fragmented Nuclei (%),[9],6%
same,Population Healthy Nuclei (%),[9],87%
same,Population Hoechst High Intensity Objects (%),[9],1%
same,Population Membrane Permeable-Phenotype (%),[9],2%
same,Population Mitochondria Different-Phenotype (%),[9],6%
same,Population Mitotic Cells (%),[9],66%
same,Population Normal (%),[9],98%
same,Population Pyknosed Nuclei (%),[9],6%
same,Population Tubulin-Different-Phenotype (%),[9],5%
same,Total Cell Count,[9],477
same,Population Apoptotic (%),[10],0%
same,Population Fragmented Nuclei (%),[10],1%
same,Population Healthy Nuclei (%),[10],97%
same,Population Hoechst High Intensity Objects (%),[10],2%
same,Population Membrane Permeable-Phenotype (%),[10],5%
same,Population Mitochondria Different-Phenotype (%),[10],16%
same,Population Mitotic Cells (%),[10],100%
same,Population Normal (%),[10],97%
same,Population Pyknosed Nuclei (%),[10],0%
same,Population Tubulin-Different-Phenotype (%),[10],7%
same,Total Cell Count,[10],119
same,Population Apoptotic (%),[11],64%
same,Population Fragmented Nuclei (%),[11],20%
same,Population Healthy Nuclei (%),[11],63%
same,Population Hoechst High Intensity Objects (%),[11],5%
same,Population Membrane Permeable-Phenotype (%),[11],1%
same,Population Mitochondria Different-Phenotype (%),[11],44%
same,Population Mitotic Cells (%),[11],35%
same,Population Normal (%),[11],94%
same,Population Pyknosed Nuclei (%),[11],15%
same,Population Tubulin-Different-Phenotype (%),[11],17%
same,Total Cell Count,[11],249
same,Population Apoptotic (%),[12],77%
same,Population Fragmented Nuclei (%),[12],16%
same,Population Healthy Nuclei (%),[12],75%
same,Population Hoechst High Intensity Objects (%),[12],6%
same,Population Membrane Permeable-Phenotype (%),[12],18%
same,Population Mitochondria Different-Phenotype (%),[12],56%
same,Population Mitotic Cells (%),[12],22%
same,Population Normal (%),[12],93%
same,Population Pyknosed Nuclei (%),[12],7%
same,Population Tubulin-Different-Phenotype (%),[12],27%
same,Total Cell Count,[12],127
COC(=N)c1nc2ccc3ncnc(Nc4ccc(OC)cc4F)c3c2s1,Population Apoptotic (%),[1],36%
same,Population Fragmented Nuclei (%),[1],9%
same,Population Healthy Nuclei (%),[1],78%
same,Population Hoechst High Intensity Objects (%),[1],8%
same,Population Membrane Permeable-Phenotype (%),[1],17%
same,Population Mitochondria Different-Phenotype (%),[1],25%
same,Population Mitotic Cells (%),[1],63%
same,Population Normal (%),[1],91%
same,Population Pyknosed Nuclei (%),[1],12%
same,Population Tubulin-Different-Phenotype (%),[1],27%
same,Total Cell Count,[1],162
same,Population Apoptotic (%),[2],23%
same,Population Fragmented Nuclei (%),[2],10%
same,Population Healthy Nuclei (%),[2],75%
same,Population Hoechst High Intensity Objects (%),[2],6%
same,Population Membrane Permeable-Phenotype (%),[2],16%
same,Population Mitochondria Different-Phenotype (%),[2],30%
same,Population Mitotic Cells (%),[2],76%
same,Population Normal (%),[2],93%
same,Population Pyknosed Nuclei (%),[2],13%
same,Population Tubulin-Different-Phenotype (%),[2],33%
same,Total Cell Count,[2],110
same,Population Apoptotic (%),[3],37%
same,Population Fragmented Nuclei (%),[3],2%
same,Population Healthy Nuclei (%),[3],92%
same,Population Hoechst High Intensity Objects (%),[3],1%
same,Population Membrane Permeable-Phenotype (%),[3],10%
same,Population Mitochondria Different-Phenotype (%),[3],19%
same,Population Mitotic Cells (%),[3],62%
same,Population Normal (%),[3],98%
same,Population Pyknosed Nuclei (%),[3],5%
same,Population Tubulin-Different-Phenotype (%),[3],25%
same,Total Cell Count,[3],190
same,Population Fragmented Nuclei (%),[4],13%
same,Population Healthy Nuclei (%),[4],77%
same,Population Hoechst High Intensity Objects (%),[4],13%
same,Population Membrane Permeable-Phenotype (%),[4],8%
same,Population Mitochondria Different-Phenotype (%),[4],24%
same,Population Normal (%),[4],86%
same,Population Pyknosed Nuclei (%),[4],8%
same,Population Tubulin-Different-Phenotype (%),[4],32%
same,Total Cell Count,[4],179
same,Population Apoptotic (%),[5],28%
same,Population Fragmented Nuclei (%),[5],5%
same,Population Healthy Nuclei (%),[5],82%
same,Population Hoechst High Intensity Objects (%),[5],5%
same,Population Membrane Permeable-Phenotype (%),[5],17%
same,Population Mitochondria Different-Phenotype (%),[5],22%
same,Population Mitotic Cells (%),[5],71%
same,Population Normal (%),[5],94%
same,Population Pyknosed Nuclei (%),[5],12%
same,Population Tubulin-Different-Phenotype (%),[5],44%
same,Total Cell Count,[5],219
same,Population Apoptotic (%),[6],44%
same,Population Fragmented Nuclei (%),[6],9%
same,Population Hoechst High Intensity Objects (%),[6],8%
same,Population Membrane Permeable-Phenotype (%),[6],12%
same,Population Mitochondria Different-Phenotype (%),[6],27%
same,Population Mitotic Cells (%),[6],55%
same,Population Normal (%),[6],91%
same,Population Pyknosed Nuclei (%),[6],7%
same,Population Tubulin-Different-Phenotype (%),[6],39%
same,Total Cell Count,[6],118
same,Population Fragmented Nuclei (%),[7],1%
same,Population Healthy Nuclei (%),[7],96%
same,Population Hoechst High Intensity Objects (%),[7],1%
same,Population Membrane Permeable-Phenotype (%),[7],7%
same,Population Mitochondria Different-Phenotype (%),[7],16%
same,Population Normal (%),[7],98%
same,Population Pyknosed Nuclei (%),[7],1%
same,Population Tubulin-Different-Phenotype (%),[7],28%
same,Total Cell Count,[7],264
same,Population Apoptotic (%),[8],75%
same,Population Fragmented Nuclei (%),[8],11%
same,Population Healthy Nuclei (%),[8],85%
same,Population Hoechst High Intensity Objects (%),[8],7%
same,Population Membrane Permeable-Phenotype (%),[8],10%
same,Population Mitochondria Different-Phenotype (%),[8],34%
same,Population Mitotic Cells (%),[8],25%
same,Population Normal (%),[8],92%
same,Population Pyknosed Nuclei (%),[8],3%
same,Population Tubulin-Different-Phenotype (%),[8],32%
same,Total Cell Count,[8],222
